In ChEMBL document CHEMBL1134554, “Design, synthesis, and structure-activity relationships of macrocyclic hydroxamic acids that inhibit tumor necrosis factor alpha release in vitro and in vivo” (J Med Chem, 2001):

How the values were obtained:
[1] = target: Disintegrin and metalloproteinase domain-containing protein 17 (Homo sapiens, UniProt P78536)
[2] = Pharmacokinetic data in Beagle dogs at 0.5 mg/kg i.v. dose and 2.0 mg/kg p.o. dose; type: ADME, organism-based, Canis lupus familiaris; conditions: dog, in vivo, po
[3] = Pharmacokinetic data in Beagle dogs at 2.0 mg/kg oral dose; type: ADME, organism-based, Canis lupus familiaris; design: dose 2 mg/kg, route oral; conditions: dog, in vivo
[4] = Pharmacokinetic data in Beagle dogs at 2.0 mg/kg oral dose.; type: ADME, organism-based, Canis lupus familiaris; design: dose 2 mg/kg, route oral; conditions: dog, in vivo
[5] = Maximal plasma concentration in Beagle dogs after 0.5 mg/kg intravenous dose.; type: ADME, organism-based, Canis lupus familiaris; design: dose 0.5 mg/kg, route intravenous; conditions: dog
Method in brief: (§1)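 Male beagle dogs (~10 kg), two per compound, dosed iv in 10% ethanol solution. Blood sampled before dosing and at 1, 2, 4, 6, 8, 12 and 24 h after. Plasma levels measured by LC/MS/MS after solid-phase extraction (detection limit 10 nM). Parameters reported as mean.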

Stromelysin-1 = Stromelysin-1 (Homo sapiens, UniProt P08254); assay: Inhibition of human MMP-3.
[6] = target: Matrix metalloproteinase-9 (Homo sapiens, UniProt P14780); assay: In vitro inhibition of human MMP-9.
Matrilysin = target: T1, Matrilysin (Homo sapiens, UniProt P09237); assay: Inhibition of matrix metalloprotease-7
T1 sequence (P09237 whole entry): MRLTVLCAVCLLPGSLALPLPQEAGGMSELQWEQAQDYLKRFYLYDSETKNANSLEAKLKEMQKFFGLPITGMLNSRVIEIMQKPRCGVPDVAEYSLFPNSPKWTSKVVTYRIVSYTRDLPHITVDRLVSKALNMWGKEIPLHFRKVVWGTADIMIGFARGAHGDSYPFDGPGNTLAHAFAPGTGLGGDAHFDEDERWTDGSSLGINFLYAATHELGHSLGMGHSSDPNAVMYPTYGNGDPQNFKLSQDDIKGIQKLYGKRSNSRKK

[7] = target: Matrix metalloproteinase-14 (Homo sapiens, UniProt P50281); assay: Inhibition of matrix metalloprotease-14
[8] = target: Matrix metalloproteinase-15 (Homo sapiens, UniProt P51511); assay: Inhibition of matrix metalloprotease-15
[9] = target: Matrix metalloproteinase-16 (Homo sapiens, UniProt P51512); assay: Inhibition of matrix metalloprotease-16
Interstitial collagenase = target: T2, Interstitial collagenase (Homo sapiens, UniProt P03956); assay: In vitro inhibition of human MMP-1.
T2 sequence (P03956 whole entry): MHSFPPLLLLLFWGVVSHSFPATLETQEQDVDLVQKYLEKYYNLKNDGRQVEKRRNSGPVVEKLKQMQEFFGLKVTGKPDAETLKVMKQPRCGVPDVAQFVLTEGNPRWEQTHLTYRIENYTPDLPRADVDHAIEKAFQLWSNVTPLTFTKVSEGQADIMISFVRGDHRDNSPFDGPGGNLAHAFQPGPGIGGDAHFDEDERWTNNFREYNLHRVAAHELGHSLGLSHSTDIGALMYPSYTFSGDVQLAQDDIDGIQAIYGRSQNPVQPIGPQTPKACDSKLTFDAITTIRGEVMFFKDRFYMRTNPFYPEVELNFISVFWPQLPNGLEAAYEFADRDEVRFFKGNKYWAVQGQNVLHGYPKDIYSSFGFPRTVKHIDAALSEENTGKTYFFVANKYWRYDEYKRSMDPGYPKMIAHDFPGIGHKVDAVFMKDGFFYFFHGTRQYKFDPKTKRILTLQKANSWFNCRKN

[10] = Pharmacokinetic data in Beagle dogs at 0.5 mg/kg intravenous dose.; type: ADME, organism-based, Canis lupus familiaris; design: dose 0.5 mg/kg, route intravenous; conditions: dog, in vivo
Method in brief: as §1

Mus musculus = assay: Compound at an oral dose of 30 mg/Kg was tested for the inhibition of LPS-stimulated TNF-alpha release in mouse; type: functional
Method in brief: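 Mice dosed orally at time zero, then immediately given ip D-galactosamine 20 mg plus LPS 10 μg. One hour later, animals anesthetized and bled by cardiac puncture. Plasma TNF-α quantified by mouse-specific ELISA.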

Sequence of Disintegrin and metalloproteinase domain-containing protein 17 (P78536 whole entry, the tested form may be a part): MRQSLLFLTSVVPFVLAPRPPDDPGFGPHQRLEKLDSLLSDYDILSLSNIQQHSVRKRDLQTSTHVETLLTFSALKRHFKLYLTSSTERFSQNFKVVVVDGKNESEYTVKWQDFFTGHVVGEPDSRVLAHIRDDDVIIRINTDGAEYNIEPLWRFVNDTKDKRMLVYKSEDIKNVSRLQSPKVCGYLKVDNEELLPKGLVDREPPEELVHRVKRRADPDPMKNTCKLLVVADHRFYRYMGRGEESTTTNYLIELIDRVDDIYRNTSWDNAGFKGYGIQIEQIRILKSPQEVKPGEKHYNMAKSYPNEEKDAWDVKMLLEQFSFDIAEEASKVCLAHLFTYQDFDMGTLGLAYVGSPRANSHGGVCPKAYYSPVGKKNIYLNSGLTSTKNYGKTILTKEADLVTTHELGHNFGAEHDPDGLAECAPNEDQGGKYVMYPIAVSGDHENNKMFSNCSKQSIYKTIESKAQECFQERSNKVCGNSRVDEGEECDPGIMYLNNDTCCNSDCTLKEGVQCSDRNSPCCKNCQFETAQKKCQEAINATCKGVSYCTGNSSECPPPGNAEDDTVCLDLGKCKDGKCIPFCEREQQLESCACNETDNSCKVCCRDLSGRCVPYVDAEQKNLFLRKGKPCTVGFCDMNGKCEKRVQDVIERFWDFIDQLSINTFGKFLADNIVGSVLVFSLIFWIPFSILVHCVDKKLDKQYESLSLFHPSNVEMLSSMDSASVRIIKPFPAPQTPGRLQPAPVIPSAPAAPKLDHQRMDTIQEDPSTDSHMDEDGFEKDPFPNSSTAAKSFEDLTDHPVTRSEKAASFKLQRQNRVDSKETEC
Sequence of Stromelysin-1 (P08254 whole entry): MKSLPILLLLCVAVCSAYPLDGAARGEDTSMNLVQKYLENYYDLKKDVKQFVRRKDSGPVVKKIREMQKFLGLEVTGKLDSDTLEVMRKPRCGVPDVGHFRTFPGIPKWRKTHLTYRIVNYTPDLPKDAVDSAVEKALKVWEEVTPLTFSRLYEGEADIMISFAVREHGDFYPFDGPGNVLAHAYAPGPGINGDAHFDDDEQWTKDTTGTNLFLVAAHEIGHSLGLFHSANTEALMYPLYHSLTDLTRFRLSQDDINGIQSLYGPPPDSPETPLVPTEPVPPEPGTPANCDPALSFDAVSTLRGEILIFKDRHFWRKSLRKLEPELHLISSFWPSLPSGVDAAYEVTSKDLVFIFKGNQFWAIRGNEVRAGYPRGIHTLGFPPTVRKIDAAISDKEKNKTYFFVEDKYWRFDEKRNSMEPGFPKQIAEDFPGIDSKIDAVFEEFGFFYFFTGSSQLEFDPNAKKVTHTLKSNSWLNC
Sequence of Matrix metalloproteinase-16 (P51512 whole entry): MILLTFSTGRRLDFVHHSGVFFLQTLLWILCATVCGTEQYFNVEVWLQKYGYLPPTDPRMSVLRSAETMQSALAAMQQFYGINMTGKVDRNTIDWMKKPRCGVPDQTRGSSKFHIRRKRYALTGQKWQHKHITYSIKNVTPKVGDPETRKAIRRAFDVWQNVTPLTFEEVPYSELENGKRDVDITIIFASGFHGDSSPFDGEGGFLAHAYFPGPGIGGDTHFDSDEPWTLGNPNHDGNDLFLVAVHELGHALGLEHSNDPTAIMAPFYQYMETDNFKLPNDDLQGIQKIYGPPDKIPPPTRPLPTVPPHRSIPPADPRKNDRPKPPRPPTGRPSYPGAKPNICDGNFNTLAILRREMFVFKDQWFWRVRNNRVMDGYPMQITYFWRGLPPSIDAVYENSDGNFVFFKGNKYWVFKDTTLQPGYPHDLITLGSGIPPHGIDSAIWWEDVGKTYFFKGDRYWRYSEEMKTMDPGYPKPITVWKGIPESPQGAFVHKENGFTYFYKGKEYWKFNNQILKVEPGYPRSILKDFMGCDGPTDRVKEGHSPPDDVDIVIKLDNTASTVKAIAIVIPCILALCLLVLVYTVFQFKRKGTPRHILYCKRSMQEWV
Sequence of Matrix metalloproteinase-15 (P51511 whole entry): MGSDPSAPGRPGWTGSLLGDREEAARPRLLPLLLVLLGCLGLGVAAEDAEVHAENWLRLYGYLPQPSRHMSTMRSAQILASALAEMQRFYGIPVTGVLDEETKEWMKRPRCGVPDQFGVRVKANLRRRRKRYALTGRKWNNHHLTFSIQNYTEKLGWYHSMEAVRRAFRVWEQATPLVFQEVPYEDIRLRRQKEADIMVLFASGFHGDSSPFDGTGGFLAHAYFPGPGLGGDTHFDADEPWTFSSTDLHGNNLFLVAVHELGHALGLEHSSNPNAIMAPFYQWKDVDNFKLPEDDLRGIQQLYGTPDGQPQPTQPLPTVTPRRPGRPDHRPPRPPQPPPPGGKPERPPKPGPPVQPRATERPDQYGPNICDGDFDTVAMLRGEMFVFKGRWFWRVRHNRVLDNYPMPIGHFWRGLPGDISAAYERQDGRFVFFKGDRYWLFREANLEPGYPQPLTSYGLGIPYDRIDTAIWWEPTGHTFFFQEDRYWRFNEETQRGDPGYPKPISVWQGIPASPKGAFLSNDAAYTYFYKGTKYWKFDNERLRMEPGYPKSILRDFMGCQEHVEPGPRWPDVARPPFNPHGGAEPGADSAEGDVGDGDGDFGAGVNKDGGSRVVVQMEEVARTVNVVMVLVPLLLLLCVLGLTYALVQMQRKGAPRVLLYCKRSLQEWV
Sequence of Matrix metalloproteinase-9 (P14780 whole entry): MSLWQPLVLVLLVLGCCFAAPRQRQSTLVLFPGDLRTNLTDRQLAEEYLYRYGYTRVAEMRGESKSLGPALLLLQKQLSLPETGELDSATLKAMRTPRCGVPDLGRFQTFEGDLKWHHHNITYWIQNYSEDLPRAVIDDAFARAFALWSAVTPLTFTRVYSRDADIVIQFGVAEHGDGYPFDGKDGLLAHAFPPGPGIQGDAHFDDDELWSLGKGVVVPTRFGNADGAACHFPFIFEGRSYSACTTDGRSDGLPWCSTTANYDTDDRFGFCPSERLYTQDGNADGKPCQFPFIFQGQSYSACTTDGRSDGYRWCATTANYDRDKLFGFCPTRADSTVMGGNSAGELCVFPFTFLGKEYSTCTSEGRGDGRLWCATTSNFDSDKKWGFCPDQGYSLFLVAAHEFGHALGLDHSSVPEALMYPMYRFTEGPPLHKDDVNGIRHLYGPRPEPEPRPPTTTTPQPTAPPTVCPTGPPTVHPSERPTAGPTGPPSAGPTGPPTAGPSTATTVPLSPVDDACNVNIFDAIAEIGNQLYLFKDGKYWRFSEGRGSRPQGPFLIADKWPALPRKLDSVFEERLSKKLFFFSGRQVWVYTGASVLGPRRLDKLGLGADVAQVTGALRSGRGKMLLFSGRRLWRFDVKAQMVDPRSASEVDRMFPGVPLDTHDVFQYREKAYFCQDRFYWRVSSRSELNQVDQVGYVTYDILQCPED

| SMILES | IC50 [1] [nM] | further results |
| --- | --- | --- |
| CC(C)C[C@H]1C(=O)N[C@H](C(=O)NCC(=O)N2CCOCC2)CCCCNC(=O)OCCC[C@@H]1C(=O)NO | – | bioavailability [2]: 23%; half-life [3]: 2.2 h; AUC [4]: 1910 ng·h/mL; Cmax [5]: 667 ng/mL; Ki (Stromelysin-1): 7.8 nM; Ki [6]: 1.2 nM; Ki (Matrilysin): 1.5 nM; Ki [7]: 140 nM; Ki [8]: 71 nM; Ki [9]: 107 nM; Ki (Interstitial collagenase): 13 nM; AUC [10]: 2080 ng·h/mL; Tmax [10]: 1.25 h; clearance [10]: 4.83 mL/min/kg; half-life [10]: 1 h; Vd ([10]; read-out: Vss): 0.33 L/kg |
| CCCCCC[C@H]1C(=O)N[C@H](C(=O)N[C@H](COC(C)(C)C)C(=O)NC)Cc2ccc(cc2)OCCC[C@@H]1C(=O)NO | 300 | inhibition in vivo at 30 mg/kg (Mus musculus): 18% |
| CC(C)C[C@H]1C(=O)N[C@H](C(=O)NCC(=O)N(C)C)Cc2ccc(cc2)OCCC[C@@H]1C(=O)NO | 400 | inhibition in vivo at 30 mg/kg (Mus musculus): 45% |
| Cc1csc(NC(=O)CNC(=O)[C@@H]2CCCCN(C)C(=O)OCCC[C@H](C(=O)NO)[C@@H](CC(C)C)C(=O)N2)n1 | 300 | – |
| CC(C)C[C@H]1C(=O)N[C@H](C(=O)NCCC(=O)N2CCOCC2)CCCCNC(=O)OCCC[C@@H]1C(=O)NO | 170 | – |
| CC(C)C[C@H]1C(=O)N[C@H](C(=O)Nc2ccccn2)CCCCN(C)C(=O)OCCC[C@@H]1C(=O)NO | 200 | – |
| CCCCCC[C@H]1C(=O)N[C@H](C(=O)OC)Cc2ccc(cc2)OCCC[C@@H]1C(=O)NO | > 50000 | – |
| CCCCCC[C@H]1C(=O)N[C@H](C(=O)NCCCn2ccnc2)Cc2ccc(cc2)OCCC[C@@H]1C(=O)NO | 820 | inhibition in vivo at 30 mg/kg (Mus musculus): 30% |
| CNC(=O)[C@@H](Cc1ccc(OC)cc1)NC(=O)[C@@H]1Cc2ccc(cc2)OCCC[C@H](C(=O)NO)[C@@H](CC(C)C)C(=O)N1 | 850 | – |
| CC(C)C[C@H]1C(=O)N[C@H](C(=O)NCCc2ccc(S(N)(=O)=O)cc2)Cc2ccc(cc2)OCCC[C@@H]1C(=O)NO | 1000 | – |
| CC(C)C[C@H]1C(=O)N[C@H](C(=O)N[C@@H]2c3ccccc3C[C@@H]2O)CCCCNC(=O)OCCC[C@@H]1C(=O)NO | 110 | – |
| CC(C)C[C@H]1C(=O)N[C@H](C(=O)NCC(=O)N2CCCC(C)(C)C2)Cc2ccc(cc2)OCCC[C@@H]1C(=O)NO | 460 | – |
| COc1ccc2[nH]cc(CCNC(=O)[C@@H]3CCCCNC(=O)OCCC[C@H](C(=O)NO)[C@@H](CC(C)C)C(=O)N3)c2c1 | 490 | – |
| CC(C)C[C@H]1C(=O)N[C@H](C(=O)NCc2ccccc2)CCCCNC(=O)OCCC[C@@H]1C(=O)NO | 740 | – |

Now from value to molecule, other results behind:

| IC50 [1] [nM] | SMILES | further results |
| --- | --- | --- |
| 300 | CC(C)C[C@H]1C(=O)N[C@H](C(=O)NCC(=O)N(C)C)CCCCN(C)C(=O)OCCC[C@@H]1C(=O)NO | – |
| 2700 | CNC(=O)[C@@H]1CCCCNCCC[C@H](C(=O)NO)[C@@H](CC(C)C)C(=O)N1 | – |
| 270 | CNC(=O)[C@@H](C)NC(=O)[C@@H]1CCCCNC(=O)OCCC[C@H](C(=O)NO)[C@@H](CC(C)C)C(=O)N1 | – |
| 580 | CC(C)C[C@H]1C(=O)N[C@H](C(=O)NCC(=O)N2CCCC(C(=O)O)C2)CCCCNC(=O)OCCC[C@@H]1C(=O)NO (some centres undefined) | – |
| 150 | CC(C)C[C@H]1C(=O)N[C@H](C(=O)N[C@H](C)C(=O)N2CCOCC2)CCCCNC(=O)OCCC[C@@H]1C(=O)NO | – |
| 190 | CC(C)C[C@H]1C(=O)N[C@H](C(=O)Nc2ccc(N3CCOCC3)cc2)CCCCNC(=O)OCCC[C@@H]1C(=O)NO | – |
| 150 | CC(C)C[C@H]1C(=O)N[C@H](C(=O)NCC(=O)N2CC(C)OC(C)C2)CCCCNC(=O)OCCC[C@@H]1C(=O)NO (some centres undefined) | – |
